MC4R antag cAMP: MC4R antagonists of cAMP signaling, primary screen, cell-based, TR-FRET, antagonist arm of biased-ligand search; MC4R-expressing cells, MTII-stimulated cAMP, LANCE TR-FRET; inhibition, % at 6.5 µM; 360,000 compounds, 0.48% hits; Melanocortin receptor 4 (Homo sapiens), P32245; AID 540295, 2011;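 active = inhibition above its plate's cutoff, the mean of tested wells on that plate plus 3 SD, cut at about 29% in these data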;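 also: 0% = Melanotan II alone and 100% = Melanotan II plus saturating MCL0020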
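Material: U2OS-MC4R stable cell line | Reagent: Melanotan II challenge after compound preincubation | Doses: One concentration, 6.5 µM nominal | Incubation: 30-min compound preincubation, 1-h Melanotan II challenge, 1-h detection, room temperature | Signal: TR-FRET cAMP assay | Replicates: One well per compound, no replicates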
TLR9-MyD88 inh: inhibitors of TLR9-MyD88 association in cells, primary screen, cell-based, CHO, BLA complementation, fluorescence | 340,000 compounds, 0.21% hits | AID 504734, 2011 | Toll-like receptor 9 (Homo sapiens) + Myeloid differentiation primary response protein … | CCF4 FRET ratio | inhibition, % at 4.98 µM;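 active = inhibition above the mean over all tested compounds plus 3 SD, cut at about 21% in these data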;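 also: 0% = DMSO only wells and 100% = clavulanate BLA inhibitor control wells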
NOD2 RIPK2 PPI: NOD2-RIPK2 binding disruptors in cells, primary screen, fluorescence, CHO cells, BLA complementation; 360,000 compounds, 0.38% hits; AID 624267, 2012; inhibition, % at 4.98 µM; CCF4 ratio; Receptor-interacting serine/threonine-protein kinase 2 (Homo sapiens), O43353; in the data active = inhibition above about 21%;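 also: 0% = vehicle only and 100% = reference blocker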
MC4R barr agon: MC4R agonists recruiting beta-arrestin, primary screen, cell-based, luminescence, agonist arm of biased-ligand search; U2OS MC4R beta-arrestin complementation; percent of melanotan II response, DMSO zero; activation, % at 8.9 µM; 360,000 compounds, 0.98% hits;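 active = activation above a per-plate cutoff, the mean activation of sample wells on that plate plus 3 SD, cut at about 8% in these data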
TLR4-MyD88 BLA: inhibitors of TLR4-MyD88 association in cells, primary screen, cell-based, HeLa CL3-4, BLA complementation, FRET ratio | AID 861, 2007 | inhibition, % at 8.4 µM | Toll-like receptor 4 (Homo sapiens) + Myeloid differentiation primary response protein … | 200,000 compounds, 0.18% hits | HeLa CL3-4 TLR4/MyD88 BLA complementation; in the data active = inhibition above about 25%;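 also: 0% = vehicle and 100% = reference inhibitor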
Target sequence (O00206 whole entry, looked up): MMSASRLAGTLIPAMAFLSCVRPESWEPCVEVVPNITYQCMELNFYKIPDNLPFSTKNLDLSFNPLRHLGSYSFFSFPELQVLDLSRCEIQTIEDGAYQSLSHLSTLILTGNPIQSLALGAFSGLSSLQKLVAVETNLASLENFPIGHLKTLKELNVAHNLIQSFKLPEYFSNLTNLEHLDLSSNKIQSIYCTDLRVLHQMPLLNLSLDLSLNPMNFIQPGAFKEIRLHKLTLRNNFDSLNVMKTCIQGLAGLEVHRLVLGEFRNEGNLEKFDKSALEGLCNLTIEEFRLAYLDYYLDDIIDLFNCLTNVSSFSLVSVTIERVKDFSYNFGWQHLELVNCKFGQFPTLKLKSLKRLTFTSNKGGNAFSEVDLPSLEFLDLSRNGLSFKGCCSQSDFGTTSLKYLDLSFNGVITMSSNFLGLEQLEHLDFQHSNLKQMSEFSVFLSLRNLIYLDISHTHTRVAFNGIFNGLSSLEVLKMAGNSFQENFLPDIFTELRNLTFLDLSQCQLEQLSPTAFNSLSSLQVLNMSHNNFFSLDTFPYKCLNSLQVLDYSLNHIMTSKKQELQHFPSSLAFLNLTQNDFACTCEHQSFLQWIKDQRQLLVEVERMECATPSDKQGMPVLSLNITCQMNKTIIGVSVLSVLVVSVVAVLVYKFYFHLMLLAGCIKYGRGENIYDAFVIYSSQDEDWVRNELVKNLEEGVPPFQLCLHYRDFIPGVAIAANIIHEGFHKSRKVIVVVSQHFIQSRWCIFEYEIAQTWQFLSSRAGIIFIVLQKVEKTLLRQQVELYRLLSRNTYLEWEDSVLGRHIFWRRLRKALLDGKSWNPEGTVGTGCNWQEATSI
Target sequence (Q99836 whole entry, looked up): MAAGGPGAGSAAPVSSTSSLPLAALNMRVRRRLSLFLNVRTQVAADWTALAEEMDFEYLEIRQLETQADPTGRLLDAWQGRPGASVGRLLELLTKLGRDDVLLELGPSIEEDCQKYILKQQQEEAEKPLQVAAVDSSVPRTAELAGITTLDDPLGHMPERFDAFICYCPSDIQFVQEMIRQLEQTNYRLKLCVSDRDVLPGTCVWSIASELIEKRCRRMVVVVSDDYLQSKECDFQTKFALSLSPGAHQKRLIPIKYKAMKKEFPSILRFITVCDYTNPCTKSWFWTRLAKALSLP
U2OS cAMP counter: nonselective cAMP signaling inhibitors, parental cells, counter-screen for MC4R biased antagonist project, cell-based, TR-FRET, U2OS, forskolin, triplicate. shares compounds with MC4R antag cAMP. LANCE TR-FRET. inhibition, % at 6.5 µM. 1,600 compounds, 26% hits. AID 602193, 2012;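 active = mean inhibition over triplicates above the low-control well mean plus 3 SD, set per campaign, cut at about 13% in these data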;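 also: signal is single emission at 671 nm which falls as cellular cAMP rises; 0% = forskolin-stimulated wells and 100% = buffer without forskolin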
MC4R cAMP antag: MC4R cAMP antagonists, retest, confirmation, cell-based, TR-FRET; AID 602195, 2012; shares compounds with MC4R antag cAMP; inhibition, % at 6.5 µM; 1,600 compounds, 27% hits; MC4R-expressing cells, MTII-stimulated cAMP; in the data active = inhibition above about 29%;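 also: 0% = agonist stimulated wells alone and 100% = agonist stimulated wells plus saturating reference antagonist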
An asterisk follows results filed as active; / = no result shown. Compounds with a hit are over-represented: about 1.8% of the library has one in this group of screens.

SMILES | MC4R antag cAMP | TLR9-MyD88 inh | NOD2 RIPK2 PPI | MC4R barr agon | TLR4-MyD88 BLA | U2OS cAMP counter | MC4R cAMP antag
O=C(C(=O)N(Cc1ccccc1)Cc1ccccc1)c1c(-c2ccccc2)[nH]c2ccccc12 | 50* | 3 | -22 | 2 | / | 1 | 11
O=C(Cn1nc(-c2ccccc2)c2ccccc2c1=O)Nc1ccc(F)cc1 | -1 | -14 | -3 | 1 | / | / | /
O=C(COC(=O)c1cnc(Cl)c(Cl)c1)NCc1cccs1 | 36* | -4 | -3 | -2 | 7 | 22* | 35*
Cc1ccccc1CNC(=O)c1ccc(Cl)c([N+](=O)[O-])c1 | 31* | 2 | 2 | -2 | 2 | 20* | 42*
CC1(C)OC(=O)C(=Cc2ccc(-c3ccc(S(N)(=O)=O)cc3)o2)C(=O)O1 | 39* | 14 | -10 | -1 | 9 | 11 | 19
CC(C)c1ccc(NC(=O)[C@H]2CSCN2C(=O)[C@@H]2CCC(=O)N2)cc1 | -2 | 9 | -15 | 2 | / | / | /
COc1ccc(NC2CCCN(C(=O)CSc3ccccn3)C2)cc1OC (centres undefined) | 10 | -11 | -7 | -1 | / | / | /
CCN(CC)CCCNC(=O)CCC(=O)Nc1ccc2nc(N3CCC(C)CC3)cc(C)c2c1 | 37* | -9 | -9 | 0 | 11 | 4 | 0
O=S(=O)(c1ccc(F)cc1)N1CCN(c2nc(-c3cccnc3)nc3ccccc23)CC1 | 30* | -1 | 1 | 4 | / | 6 | 23
CC(=O)N1N=C(c2ccc(C)cc2)CC1c1ccco1 (centres undefined) | 30* | -2 | -6 | -1 | 3 | 12 | 3
CC(C)N=C(N)N=C(N)Nc1ccc(Cl)cc1 | 12 | -12 | 2 | -1 | / | / | /
COC(=O)c1ccn(Cc2ccccc2Cl)n1 | 11 | 1 | 3 | 0 | -7 | / | /
CC(=O)c1ccc(S(=O)(=O)NCCc2csc(-c3cccnc3)n2)cc1 | 0 | 1 | 0 | -3 | / | / | /
CC(C)CCOc1ccc(/C=C2\CCn3c2nc2cc(C(=O)O)ccc2c3=O)cc1 | 32* | -6 | -14 | 2 | -10 | 0 | -8
O=C(CCCC(=O)N(c1ccc2c(c1)OCCO2)C(C(=O)NC1CCCCC1)c1ccc(Cl)cc1)Nc1ccccn1 (centres undefined) | 6 | -3 | 2 | 0 | 6 | / | /
CCc1ccc(-c2nc3ccc(Br)cc3c(C(=O)O)c2C)s1 | 133* | 4 | -1 | -1 | / | 102* | 182*
COC(=O)C(C(=O)Nc1nc2ccccc2s1)C1CCCC1 (centres undefined) | 1 | -2 | -9 | -3 | 2 | / | /
CCOC(=O)c1[nH]c2ccc(OC)cc2c1NC(=O)c1ccc2c(c1)OCO2 | -1 | -7 | 2 | -1 | -11 | / | /
COc1cccc(C(=O)Nc2sc(C(C)C)cc2C(N)=O)c1OC | 30* | -9 | 0 | 0 | / | 2 | 20
COc1ccc(-c2ccc(C#N)c(SCC(=O)Nc3sc4c(c3C#N)CCC4)n2)cc1OC | 9 | 1 | -10 | 0 | -2 | / | /
Nc1ccc(C(=O)NNC(=O)C2COc3ccccc3O2)cc1[N+](=O)[O-] (centres undefined) | 7 | -4 | -3 | -3 | / | / | /
COc1cc(/C=N/NC(=O)c2ccncc2)ccc1OC(=O)c1ccccc1Cl | 8 | -2 | 0 | 3 | -3 | / | /
COc1ccc(C(=O)NCCCCNC(=O)c2ccc(OC)c(OC)c2)cc1OC | 8 | 7 | 1 | 3 | / | / | /
O=C(COC(=O)CNS(=O)(=O)c1cccc(Br)c1)Nc1ccccc1Sc1ccccc1 | 29* | -4 | -8 | 5 | -10 | 6 | 18
CC(=O)n1cc([C@@H]2C=C(C(=O)NCc3ccccc3)O[C@H](OCc3ccc(CO)cc3)C2)c2ccccc21 | 36* | -2 | 2 | -1 | / | -2 | 6
SMILES | MC4R antag cAMP | TLR9-MyD88 inh | NOD2 RIPK2 PPI | MC4R barr agon | TLR4-MyD88 BLA | U2OS cAMP counter | MC4R cAMP antag
COc1ccc(CNC(=O)COC(=O)CN2C(=O)C3CC=CCC3C2=O)cc1 (centres undefined) | 4 | -4 | -9 | 2 | / | / | /
CC(C)(C)C(=O)Cn1c(=O)n(CC2CCCO2)c(=O)c2ccccc21 (centres undefined) | 5 | -4 | -14 | -2 | 1 | / | /
Cn1c(=O)c2c(nc(Sc3n[nH]c(N)n3)n2Cc2ccccc2Cl)n(C)c1=O | 29* | -7 | -1 | 1 | -4 | 0 | -4
O=C(CSCC(=O)OCC(=O)c1ccc(Br)cc1)Nc1ccc(Br)cc1 | 1 | -17 | -7 | 2 | -1 | / | /
O=C(CCNC(=O)c1ccc([N+](=O)[O-])cc1)Nc1ccc(F)c(F)c1F | 32* | -5 | -4 | -1 | / | 1 | 4
COc1ccc(CNC(=O)c2ccc(-c3ccc(F)c(F)c3)c3ccoc23)cc1OC | 40* | / | -7 | 1 | / | -5 | 4
O=C(Oc1cccc(C(=S)N2CCOCC2)c1)c1ccc([N+](=O)[O-])cc1[N+](=O)[O-] | 37* | -7 | 0 | -1 | / | 6 | 29*
Nc1ccc2nn(-c3cc([N+](=O)[O-])ccc3O)nc2c1 | 29* | 5 | 4 | 1 | / | -1 | 6
COC(=O)c1ccccc1S(=O)(=O)N1CCC(C(=O)Nc2ccc(N3CCOCC3)cc2)CC1 | 1 | -8 | -7 | 1 | / | / | /
COc1cccc(C(=O)c2c[nH]c(C(=O)NCc3cccnc3)c2)c1 | 30* | -4 | -7 | -1 | 8 | 3 | 12
COC(=O)C1CCN(C(=O)COC(=O)CNC(=O)c2ccc(Cl)cc2Cl)CC1 | 34* | -3 | -4 | 1 | / | 14* | 25
S=c1nc[nH]c2c1[nH]c1ccccc12 | 49* | -11 | -4 | -3 | -1 | 4 | 17
CCN(CC)S(=O)(=O)c1ccc(OC)c(NC(=O)Cn2cnc3c2c(=O)n(C)c(=O)n3C)c1 | 33* | -8 | 2 | -1 | -15 | 3 | 9
CCOCCOC(=O)COc1ccc2c(=O)c(Oc3ccc(OC)cc3)coc2c1 | 29* | -8 | -4 | -1 | / | 24* | 28
S=c1[nH]nc(-c2cccc(Br)c2)o1 | 46* | 9 | 7 | -3 | 1 | 16* | 24
CSc1nc2nccc(-c3ccc(Oc4ccccc4)cc3)n2n1 | 13 | -4 | -6 | 2 | 3 | / | /

Screens: PubChem BioAssay, The Scripps Research Institute Molecular Screening Center
